Reference: ChEMBL document CHEMBL1800063, “Isolation and structural elucidation of proline-containing cyclopentapeptides from an endolichenic Xylaria sp” (2011)
Active and inactive are the calls of the source. The calls are words filed in the database; no cut-off is given here.

These compounds were tested on Candida albicans (assay: Antifungal activity against Candida albicans SC5314 at 6.25 ug/mL after 16 hrs by broth microdilution method in presence of 0.004 ug/mL ketoconazole relative to compound alone).
Format: functional

Row | Structure (SMILES) | fractional inhibitory concentration index (FICI)
1 | CC[C@@H](C)[C@H]1NC(=O)[C@H](C(C)C)NC(=O)[C@H](Cc2ccccc2)N(C)C(=O)[C@@H]2CCCN2C(=O)[C@H](CC(C)C)NC1=O | <0.3125

These compounds were tested on Candida albicans (assay: Antifungal activity against Candida albicans SC5314 at 1 ug/mL after 16 hrs by broth microdilution method in presence of 0.004 ug/mL ketoconazole relative to compound alone).
Format: functional

Row | Structure (SMILES) | fractional inhibitory concentration index (FICI)
2 | CC(C)[C@@H]1OC(=O)[C@@H](Cc2ccccc2)N(C)C(=O)[C@H](C(C)C)OC(=O)[C@@H](Cc2ccccc2)N(C)C(=O)[C@H](C(C)C)OC(=O)[C@@H](Cc2ccccc2)N(C)C1=O [BEAUVERICIN] | <0.375

What follows are compounds tested on Candida albicans (assay: Antifungal activity against Candida albicans SC5314 at 100 ug/mL after 16 hrs by broth microdilution method).
Format: functional, organism-based
In short: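 Candida albicans SC5314 broth microdilution adapted from CLSI M-27A. Overnight culture suspended in RPMI 1640 at 1 × 10^4 cfu/mL. 2 μL of sample plus 80 μL of suspension per well, incubated at 35 °C for 16 h. Ketoconazole was the positive control. Growth was read as optical density against blank-control wells to give the MIC.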

Row | Structure (SMILES) | Activity
3 | CC(C)[C@@H](C)/C=C/[C@@H](C)[C@H]1CC[C@H]2C3=CC(=O)C4=CC(=O)CC[C@]4(C)[C@H]3CC[C@]12C | inactive
4 | CC(C)C(C)/C=C/[C@@H](C)[C@H]1CCC2=C3C=CC4=CC(=O)CC[C@]4(C)[C@H]3CC[C@@]21C (some centres not stated) | inactive
5 | CC[C@@H](C)[C@H]1NC(=O)[C@H](C(C)C)NC(=O)[C@H](Cc2ccccc2)N(C)C(=O)[C@@H]2CCCN2C(=O)[C@H](CC(C)C)NC1=O | inactive
6 | CO[C@@H]1C=C2C3CC[C@H](C(C)/C=C/C(C)C(C)C)[C@@]3(C)CC[C@@H]2[C@@]2(C)CC[C@H](O)C[C@]12O (some centres not stated) | inactive
7 | CC(C)[C@@H](C)/C=C/[C@@H](C)[C@H]1CC[C@H]2C3=C[C@@H](O)[C@@]4(O)C[C@@H](O)CC[C@]4(C)[C@H]3CC[C@]12C | inactive
8 | C[C@]1(CCO)CC[C@H]2C(=CC[C@@H]3[C@]2(C)CCC[C@@]3(C)C(=O)O)C1 | inactive
9 | CC(C)[C@@H](C)/C=C/[C@@H](C)[C@H]1CC[C@@H]2[C@]1(C)CCC1[C@]23C=CC2(CC(O)CC[C@]12C)OO3 (some centres not stated) | inactive
10 | CC(C)[C@@H](C)/C=C/[C@@H](C)[C@H]1CC[C@H]2C3=CC=C4C[C@@H](O)CC[C@]4(C)[C@H]3CC[C@]12C | inactive

Each compound was assayed on Candida albicans (assay: Antifungal activity against Candida albicans SC5314 at 100 ug/mL after 16 hrs by CLSI M-27A broth microdilution method in presence of 0.004 ug/mL ketoconazole relative to compound alone).
Format: functional, organism-based

Row | Structure (SMILES) | Activity
11 | CC(C)[C@@H](C)/C=C/[C@@H](C)[C@H]1CC[C@H]2C3=CC(=O)C4=CC(=O)CC[C@]4(C)[C@H]3CC[C@]12C | inactive
12 | CC(C)C(C)/C=C/[C@@H](C)[C@H]1CCC2=C3C=CC4=CC(=O)CC[C@]4(C)[C@H]3CC[C@@]21C (some centres not stated) | inactive
13 | CO[C@@H]1C=C2C3CC[C@H](C(C)/C=C/C(C)C(C)C)[C@@]3(C)CC[C@@H]2[C@@]2(C)CC[C@H](O)C[C@]12O (some centres not stated) | inactive
14 | CC(C)[C@@H](C)/C=C/[C@@H](C)[C@H]1CC[C@H]2C3=C[C@@H](O)[C@@]4(O)C[C@@H](O)CC[C@]4(C)[C@H]3CC[C@]12C | inactive
15 | C[C@]1(CCO)CC[C@H]2C(=CC[C@@H]3[C@]2(C)CCC[C@@]3(C)C(=O)O)C1 | inactive
16 | CC(C)[C@@H](C)/C=C/[C@@H](C)[C@H]1CC[C@@H]2[C@]1(C)CCC1[C@]23C=CC2(CC(O)CC[C@]12C)OO3 (some centres not stated) | inactive
17 | CC(C)[C@@H](C)/C=C/[C@@H](C)[C@H]1CC[C@H]2C3=CC=C4C[C@@H](O)CC[C@]4(C)[C@H]3CC[C@]12C | inactive
